The target of test [1] is T1, Serotonin 2 (5-HT2) receptor (Rattus norvegicus, UniProt P30994+P08909+P14842). Put plainly: Compound was evaluated for binding affinity towards 5-hydroxytryptamine 2 receptor in rat anterior cortex using [3H]ketanserin as radioligand. The gist of the method:
(§1)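 Competition binding against the named radioligand on the native tissue membranes shown, radioligand at roughly its K_D for the binding system; procedures otherwise follow earlier published methods.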

Test [2] deals with T2, 5-hydroxytryptamine receptor 1A (Rattus norvegicus, UniProt P19327).
T2 sequence (P19327 whole entry): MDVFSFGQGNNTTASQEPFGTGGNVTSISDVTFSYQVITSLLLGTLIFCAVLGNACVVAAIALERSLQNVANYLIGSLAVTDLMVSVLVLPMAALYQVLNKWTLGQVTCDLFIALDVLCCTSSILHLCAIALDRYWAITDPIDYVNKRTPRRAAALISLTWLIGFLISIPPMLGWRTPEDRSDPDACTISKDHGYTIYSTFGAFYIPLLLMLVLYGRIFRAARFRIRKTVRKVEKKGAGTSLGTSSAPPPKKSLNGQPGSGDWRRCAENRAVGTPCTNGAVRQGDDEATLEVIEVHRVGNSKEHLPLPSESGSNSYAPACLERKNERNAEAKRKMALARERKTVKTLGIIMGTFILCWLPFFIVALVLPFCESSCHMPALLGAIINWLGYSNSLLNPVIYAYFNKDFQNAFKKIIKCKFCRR
Kind of test: Compound was evaluated for binding affinity towards 5-hydroxytryptamine 1A receptor in rat cortex using [3H]-8-OH-DPAT as radioligand. In short, it runs like this: as §1

The target in test [3] is T1, Serotonin 2 (5-HT2) receptor. Put plainly: Compound was evaluated for binding affinity towards 5-hydroxytryptamine 2 receptor in rat anterior cortex using [125I]DOI as radioligand. In short, it runs like this: as §1

pIC50: −log10 of the molar value.

In general, IC50 refers to the concentration at which inhibition is half-maximal. Lower therefore signals greater potency in that assay. In general, pIC50 refers to the IC50 on a negative log10 scale, so that one unit is a factor of ten. A high value points to a small IC50.

`CN(C)CCc1c[nH]c2cc3c(cc12)OCCC3`: the IC50 turned out to be 5.9 µM in test [1] and 0.92 µM in test [3]. In test [2], this molecule had a pIC50 of 5.92.
`Cn1cc(CCN)c2c3c(ccc21)OCCC3`: the IC50 in test [1] was found to be 0.8 µM; in test [3], 0.014 µM.
On to `CN(C)CCc1cn(C)c2ccc3c(c12)CCCO3`, for which the IC50 in test [1] was determined as 1 µM; in test [3], 0.081 µM. In test [2], this molecule showed a pIC50 of 5.27.
Regarding `NCCc1c[nH]c2ccc3c(c12)CCCO3`, the IC50 stood at 2.2 µM in test [1] and 0.014 µM in test [3]. This molecule also showed a pIC50 in test [2] of 6.21.
Consider `COc1ccc2[nH]cc(CCN(C)C)c2c1` [MEBUFOTENIN], for which the pIC50 in test [2] was 7.96.
